Data on 20 compounds can be found in ChEMBL document CHEMBL1141948, “Selective and orally bioavailable phenylglycine tissue factor/factor VIIa inhibitors” (Bioorg Med Chem Lett, 2005).

The structures appear in SMILES notation.

One data set has as its target Trypsin (Homo sapiens, UniProt P07477+P07478+P35030). As to the kind of experiment: Binding affinity to trypsin. The class given is protein assay.
Data set [1] has as its target Coagulation factor VII/tissue factor (Homo sapiens) (UniProt P08709+P13726). The note with it: Plasma.
The target in data set [2] is T1, Coagulation factor X (Homo sapiens, UniProt P00742). As to the kind of experiment: Binding affinity to FXa.
T1 sequence (P00742 41-179 limits assumed): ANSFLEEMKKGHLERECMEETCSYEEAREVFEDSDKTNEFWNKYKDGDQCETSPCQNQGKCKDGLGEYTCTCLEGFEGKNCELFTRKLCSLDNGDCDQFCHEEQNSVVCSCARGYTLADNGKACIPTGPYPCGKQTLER
T1 sequence (P00742 235-488 limits assumed): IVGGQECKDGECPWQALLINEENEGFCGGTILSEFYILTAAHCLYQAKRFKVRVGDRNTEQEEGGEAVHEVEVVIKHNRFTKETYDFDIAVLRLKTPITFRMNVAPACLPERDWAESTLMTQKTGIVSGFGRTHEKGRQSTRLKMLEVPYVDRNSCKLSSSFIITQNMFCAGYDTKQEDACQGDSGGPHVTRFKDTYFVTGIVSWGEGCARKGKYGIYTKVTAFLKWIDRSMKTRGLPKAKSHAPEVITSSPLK
Another data set concerns the target Prothrombin (Homo sapiens, UniProt P00734). In words: Binding affinity to thrombin.
Data set [3] deals with Coagulation factor VII/tissue factor (Homo sapiens, UniProt P08709). As to the kind of experiment: Binding affinity to FVIIa/TF. It is filed as protein-complex assay.
Sequence of Coagulation factor VII/tissue factor (P08709 61-212 limits assumed): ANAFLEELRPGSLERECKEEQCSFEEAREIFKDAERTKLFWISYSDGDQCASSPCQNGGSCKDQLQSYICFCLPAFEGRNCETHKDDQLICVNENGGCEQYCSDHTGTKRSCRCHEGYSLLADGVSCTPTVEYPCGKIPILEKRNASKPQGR
Sequence of Coagulation factor VII/tissue factor (P08709 213-466 limits assumed): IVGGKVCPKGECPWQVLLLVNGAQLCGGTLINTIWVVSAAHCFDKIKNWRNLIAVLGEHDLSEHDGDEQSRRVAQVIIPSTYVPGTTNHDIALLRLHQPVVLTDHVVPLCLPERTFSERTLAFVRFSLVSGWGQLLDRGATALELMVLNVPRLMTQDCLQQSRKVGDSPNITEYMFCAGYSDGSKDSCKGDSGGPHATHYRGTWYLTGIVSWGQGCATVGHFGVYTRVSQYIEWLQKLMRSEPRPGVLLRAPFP
Sequence of Coagulation factor VII/tissue factor (P13726 33-295 partner limits assumed): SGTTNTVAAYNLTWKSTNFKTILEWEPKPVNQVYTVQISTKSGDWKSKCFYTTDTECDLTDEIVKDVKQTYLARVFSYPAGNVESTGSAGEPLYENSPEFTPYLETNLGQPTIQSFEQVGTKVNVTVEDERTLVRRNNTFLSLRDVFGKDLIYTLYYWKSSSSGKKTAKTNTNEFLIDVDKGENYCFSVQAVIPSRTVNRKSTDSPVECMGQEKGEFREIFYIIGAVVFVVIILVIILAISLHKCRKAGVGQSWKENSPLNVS
The target in data set [4] is T1, Coagulation factor X. In words: Activated partial thromboplastin time. It is filed as functional. Summed up:
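Human citrated plasma spiked with at least six inhibitor concentrations; intrinsic-pathway clotting started with Actin FS (ellagic acid in soy phosphatides). Clotting time read by turbidity. Concentration doubling control clotting time (EC50) obtained by fitting data to exponential regression.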

Data set [5] can be described thus: Half life in rat administered with 10 mg/kg, iv. The arrangement: dose 10 mg/kg, route intravenous. The class given is ADME, organism-based. The note with it: in vivo. Summed up: (§1)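 Rat pharmacokinetics with intravenous and oral dosing at the stated doses (mg/kg). Half-lives determined for iv and po routes; clearance (ml/min/kg), steady-state volume of distribution (l/kg) and oral bioavailability (%) derived.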

A short description of data set [6]: Oral bioavailability in rat at 10 mg/kg. The class given is ADME, organism-based. The note with it: in vivo. In outline:
as §1

Data set [7] is described as follows: Half life in rat administered with 10 mg/kg, po. Further details: dose 10 mg/kg, route oral. The settings on record: in vivo. The class given is ADME, organism-based. In outline: as §1
For the next data set, the species on record is Homo sapiens. In words: Ratio of activated partial thromboplastin time against prothrombin time (aPTT/PT). It is filed as functional.
Data set [8] can be described thus: Clearance in rat at 3 mg/kg. The class given is ADME, organism-based. The arrangement: dose 3 mg/kg. The note with it: in vivo. In outline: as §1
The nature of data set [9]: Half life in rat administered with 3 mg/kg, iv. It is filed as ADME, organism-based. The arrangement: dose 3 mg/kg, route intravenous. The settings on record: in vivo. In outline: as §1
The nature of data set [10]: Volume of distribution in rat at 3 mg/kg. Further details: dose 3 mg/kg. The settings on record: in vivo, read-out: Vdss. The class given is ADME, organism-based. Summed up: as §1
A short description of data set [11]: Oral bioavailability in rat at 10.3 mg/kg. It is filed as ADME, organism-based. The note with it: in vivo.
Data set [12] is described as follows: Half life in rat administered with 10.3 mg/kg, po. It is filed as ADME, organism-based. The arrangement: dose 10.3 mg/kg, route oral. The note with it: in vivo.
Data set [13] can be described thus: Clearance in rat at 6.1 mg/kg. It is filed as ADME, organism-based. Further details: dose 6.1 mg/kg. The note with it: in vivo. In outline: as §1
A short description of data set [14]: Volume of distribution in rat at 6.1 mg/kg. The note with it: in vivo, read-out: Vdss. The class given is ADME, organism-based. Further details: dose 6.1 mg/kg. In outline:
as §1

Data set [15] can be described thus: Half life in rat administered with 6.1 mg/kg, iv. It is filed as ADME, organism-based. The arrangement: dose 6.1 mg/kg, route intravenous. The settings on record: in vivo. In outline: as §1
The nature of data set [16]: Oral bioavailability in rat at 6.1 mg/kg. The class given is ADME, organism-based. The settings on record: in vivo. In outline: as §1

As usually defined, the Ki is the dissociation constant of the complex between target and ligand, obtained from inhibition or displacement. The term half-life denotes the time needed for the level to fall by half in the phase considered. The low end stands for rapid decline, the high end for slow decline. In general, bioavailability refers to the share of a dose that reaches the circulation, judged against a reference dose that is usually intravenous. As usually defined, the clearance is the volume of plasma or blood freed of the substance per unit of time. Read a high clearance as efficient removal.

With `COc1cc(C(Nc2ccc(C(=N)N)cc2)C(=O)O)ccc1OCc1ccccc1` (stereo unspecified), the Ki at Trypsin was determined as 0.31 µM; at Coagulation factor X [2] it was 730 nM; at Prothrombin, 0.074 µM; in data set [3], 61 nM. The 2PT in data set [1] was 11.9 µM.

Turning to `CCOc1cc(O[C@@H]2CCOC2)cc(C(Nc2ccc(C(=N)N)cc2)C(=O)O)c1` (stereo partly specified), the Ki at Trypsin was determined as 9.9 µM; on Coagulation factor X [2] it was 9100 nM; on Prothrombin it was 11.3 µM. In addition, on Coagulation factor X [4], the 2aPTT came out at 51.7 µM.

On to `CCOC(=O)C(Nc1ccc(C(=N)NO)cc1)c1cc(OCC)cc(O[C@H]2CCOC2)c1` (stereo partly specified), for which the half-life in data set [5] was 54 min; in data set [7] it was 246 min. The bioavailability in data set [6] stood at 15%.

As for `CCOc1cc(OC2CCOCC2)cc(C(Nc2ccc(C(=N)N)cc2)C(=O)O)c1` (stereo unspecified), the Ki was 7 µM on Trypsin, 2900 nM at Coagulation factor X [2], above 6.6 µM at Prothrombin and 140 nM in data set [3]. Also, the 2PT in [1] turned out to be 4.8 µM. The same compound came in with a 2aPTT on Coagulation factor X [4] of 19.8 µM. In the data set filed under Homo sapiens, the Ratio is 4.1.

With `CCOc1cc(O[C@H]2CCOC2)cc(C(Nc2ccc(C(=N)N)cc2)C(=O)O)c1` (stereo partly specified), the results for the Ki on Trypsin, at Coagulation factor X [2] and at Prothrombin were 7.3 µM, 2300 nM and 8.6 µM, respectively. Further, the clearance in data set [8] worked out at 5.7 mL/min/kg. In addition, the half-life in data set [9] was 84 min. On Coagulation factor X [4], this compound showed a 2aPTT of 17.2 µM. In addition, the Vd in data set [10] was found to be 0.5 L/kg.

As to `CCOc1cc(-c2ccccc2)cc(C(Nc2ccc(C(=N)N)cc2)C(=O)O)c1` (stereo unspecified), the Ki was above 68 µM on Trypsin, 1400 nM on Coagulation factor X [2], 7.3 µM at Prothrombin and 130 nM in [3]. The 2PT in [1] turned out to be 35.6 µM. In addition, the 2aPTT on Coagulation factor X [4] turned out to be 69.9 µM. Besides, the Ratio in the data set filed under Homo sapiens came to 2.

Turning to `CCOc1cc(OC2CCN(S(C)(=O)=O)CC2)cc(C(Nc2ccc(C(=N)N)cc2)C(=O)O)c1` (stereo unspecified), the Ki is 3.5 µM on Trypsin, 4400 nM on Coagulation factor X [2], above 3.5 µM at Prothrombin and 180 nM in data set [3]. Besides, the 2PT in [1] is 4.8 µM. The 2aPTT at Coagulation factor X [4] was 26.9 µM. Besides, in the data set listed under Homo sapiens, the Ratio is 5.6.

As to `C#Cc1cc(OC2CCOCC2)cc(C(Nc2ccc(C(=N)N)cc2)C(=O)O)c1` (stereo unspecified), the Ki amounted to 1.9 µM on Trypsin, 2900 nM at Coagulation factor X [2], 4.7 µM at Prothrombin and 38 nM in data set [3]. In data set [1], the 2PT was 3.4 µM. The compound further returned a 2aPTT on Coagulation factor X [4] of 14.3 µM. In the data set filed under Homo sapiens, the Ratio was 4.2.

`CCOc1cc(O[C@H]2CCOC2)cc([C@@H](Nc2ccc(C(=N)N)cc2)C(=O)O)c1`: the Ki on Trypsin came to 4.5 µM; on Coagulation factor X [2], 1500 nM; on Prothrombin it was 4.6 µM. For the same compound, the 2aPTT at Coagulation factor X [4] is 10.3 µM.

In the case of `CCOc1cc(OCC)cc(C(Nc2ccc(C(=N)NO)cc2)C(=O)O)c1` (stereo unspecified), in [11], the bioavailability came to 30%. In [12], this compound had a half-life of 300 min.

With `C=Cc1cc(OC2CCOCC2)cc(C(Nc2ccc(C(=N)N)cc2)C(=O)O)c1` (stereo unspecified), the Ki on Trypsin is 8.7 µM; at Coagulation factor X [2] it was 13300 nM; on Prothrombin, 2.9 µM; in data set [3], 69 nM. The compound further yielded a 2PT in data set [1] of 5.9 µM. At Coagulation factor X [4], the 2aPTT is 23.7 µM. In addition, in the data set filed under Homo sapiens, the Ratio came to 4.

As to `CCOc1cc(O[C@H]2CC[C@H](O)CC2)cc(C(Nc2ccc(C(=N)N)cc2)C(=O)O)c1` (stereo partly specified), the Ki on Trypsin amounted to 4 µM; at Coagulation factor X [2], 12200 nM; on Prothrombin, 5.5 µM; in [3] it was 110 nM. In addition, the 2PT in data set [1] was 5.4 µM. Besides, at Coagulation factor X [4], the 2aPTT amounted to 29.4 µM. In addition, the Ratio in the data set filed under Homo sapiens came to 5.4.

In the case of `C#Cc1cc(O[C@H]2CCOC2)cc(C(Nc2ccc(C(=N)N)cc2)C(=O)O)c1` (stereo partly specified), the Ki was determined as 5.4 µM on Trypsin, 2600 nM at Coagulation factor X [2], 9.5 µM at Prothrombin and 65 nM in [3]. The 2PT in data set [1] worked out at 4.3 µM. This compound also gave a 2aPTT at Coagulation factor X [4] of 12.9 µM. Further, in the data set listed under Homo sapiens, the Ratio was found to be 3.

As for `CCOc1cc(OCC)cc(C(Nc2ccc(C(=N)N)cc2)C(=O)O)c1` (stereo unspecified), the Ki on Trypsin is 16.9 µM; at Coagulation factor X [2] it was 5600 nM; on Prothrombin, above 35 µM. The clearance in [13] is 2.6 mL/min/kg. Moreover, the Vd in data set [14] worked out at 0.3 L/kg. Also, the half-life in data set [15] is 174 min. This compound gave a bioavailability in [16] of 2%.

Take `CCc1cc(OC2CCOCC2)cc(C(Nc2ccc(C(=N)N)cc2)C(=O)O)c1` (stereo unspecified): the Ki was 4.8 µM on Trypsin, above 7500 nM on Coagulation factor X [2] and 1.6 µM on Prothrombin. This compound registered a 2aPTT on Coagulation factor X [4] of 15.6 µM.

Consider `CCOc1cc(-c2cccnc2)cc(C(Nc2ccc(C(=N)N)cc2)C(=O)O)c1` (stereo unspecified), for which the Ki at Trypsin was determined as 8 µM; at Coagulation factor X [2], 2200 nM; on Prothrombin, 10.2 µM; in data set [3], 510 nM. This compound showed a 2PT in data set [1] of 11.8 µM. For the same compound, on Coagulation factor X [4], the 2aPTT came out at 57.6 µM. Also, the Ratio in the data set filed under Homo sapiens came out at 4.9.

In the case of `CCOc1cc(C(Nc2ccc(C(=N)N)cc2)C(=O)O)ccc1OCc1ccccc1` (stereo unspecified), the inhibition constant Ki is 1 µM on Trypsin, 790 nM at Coagulation factor X [2], 0.085 µM at Prothrombin and 28 nM in data set [3]. For the same compound, the 2PT in [1] came out at 8.8 µM.

`CCOc1cc(OC2CCN(C)CC2)cc(C(Nc2ccc(C(=N)N)cc2)C(=O)O)c1` (stereo unspecified): the Ki on Trypsin amounted to 8.6 µM; at Coagulation factor X [2] it was 1600 nM; on Prothrombin it was 9.9 µM. The compound further came in with a 2aPTT on Coagulation factor X [4] of 22.3 µM.

On to `CCOC(=O)C(Nc1ccc(C(=N)NO)cc1)c1cc(OCC)cc(OCC)c1` (stereo unspecified), for which the half-life in data set [5] was 210 min; in data set [7], 288 min. The compound further displayed a bioavailability in data set [6] of 100%.

On to `C#Cc1cc(O[C@@H]2CCOC2)cc(C(Nc2ccc(C(=N)N)cc2)C(=O)O)c1` (stereo partly specified), for which the Ki at Trypsin came to 6.6 µM; at Coagulation factor X [2] it was 15300 nM; on Prothrombin it was 8.8 µM; in data set [3], 129 nM. In addition, the 2PT in data set [1] stood at 9.1 µM. This compound also showed a 2aPTT at Coagulation factor X [4] of 34 µM. Also, in the data set filed under Homo sapiens, the Ratio was 3.7.
